Measurements from ChEMBL document CHEMBL1671805, “Biotin ergopeptide probes for dopamine receptors” (J Med Chem, 2011).
pKd: −log10 of the molar value. Calls of active or inactive are those of the source. The rule behind the calls is not given here.

Experiments:
[1] = organism: Ovis aries; assay: Displacement of [3H]-YM09151-2 from dopamine D2 receptor in lamb brain striatum membranes at 25 uM; assay type: cell membranes; settings: Membrane
Method in brief: (§1)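 Lamb striatal membranes (0.5 mg prot/mL) in 50 mM Tris-HCl pH 7.4 with 10 mM MgCl2 were incubated 2 h at 22 C. Radioligand was 0.9 nM [3H]-SCH23390 (D1) or 0.7 nM [3H]-YM09151-2 (D2). Screens used 25 μM compound; competition used increasing concentrations. Nonspecific binding was taken with 10 μM SCH23390 (D1) or raclopride (D2). Bound ligand was filtered and counted. KD values came from a two-state dimer receptor model fit.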

[2] = organism: Ovis aries; assay: Displacement of [3H]-SCH23390 from dopamine D1 receptor in lamb brain striatum membranes at 25 uM; assay type: cell membranes; settings: Membrane; method in brief: as §1
[3] = Displacement of [3H]-SCH23390 from dopamine D1 receptor high binding affinity site in lamb brain striatum membranes at 25 uM; assay type: cell membranes, Ovis aries, Membrane; method in brief: as §1
[4] = Displacement of [3H]-SCH23390 from dopamine D1 receptor low binding affinity site in lamb brain striatum membranes at 25 uM; assay type: cell membranes, Ovis aries, Membrane; method in brief: as §1
[5] = Displacement of [3H]-YM09151-2 from dopamine D2 receptor high binding affinity site in lamb brain striatum membranes at 25 uM; assay type: cell membranes, Ovis aries, Membrane; method in brief: as §1
[6] = Displacement of [3H]-YM09151-2 from dopamine D2 receptor low binding affinity site in lamb brain striatum membranes at 25 uM; assay type: cell membranes, Ovis aries, Membrane; method in brief: as §1
[7] = target: T1, Adenosine receptor A1 (Homo sapiens) (UniProt P30542); assay: Displacement of [3H]-R-PIA from adenosine A1 receptor at 25 uM
T1 sequence (whole entry): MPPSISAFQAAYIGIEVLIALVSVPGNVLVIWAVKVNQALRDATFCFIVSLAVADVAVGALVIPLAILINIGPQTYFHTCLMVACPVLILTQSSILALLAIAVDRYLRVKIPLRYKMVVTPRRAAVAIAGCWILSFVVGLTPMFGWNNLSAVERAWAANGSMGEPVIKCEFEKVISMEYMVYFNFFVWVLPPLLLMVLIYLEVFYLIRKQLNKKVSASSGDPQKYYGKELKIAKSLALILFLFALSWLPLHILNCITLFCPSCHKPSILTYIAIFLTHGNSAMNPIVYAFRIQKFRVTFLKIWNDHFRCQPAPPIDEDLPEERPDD
Method in brief: (§2)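 Membranes were incubated with 25 μM compound for 2 h at 22 C in 50 mM Tris-HCl pH 7.4 with 10 mM MgCl2 and 0.2 U/mL ADA. Radioligand was 1.0 nM [3H]-R-PIA (A1) or 1.6 nM [3H]ZM241385 (A2A). Nonspecific binding was taken with 10 μM DPCPX (A1) or ZM241385 (A2A). Separation was by GF/C filtration, then scintillation counting.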

[8] = target: Adenosine receptor A2a (Homo sapiens) (UniProt P29274); assay: Displacement of [3H]-ZM241385 from adenosine A2A receptor at 25 uM; method in brief: as §2
Chain of Adenosine receptor A2a (Homo sapiens) (P29274 whole entry): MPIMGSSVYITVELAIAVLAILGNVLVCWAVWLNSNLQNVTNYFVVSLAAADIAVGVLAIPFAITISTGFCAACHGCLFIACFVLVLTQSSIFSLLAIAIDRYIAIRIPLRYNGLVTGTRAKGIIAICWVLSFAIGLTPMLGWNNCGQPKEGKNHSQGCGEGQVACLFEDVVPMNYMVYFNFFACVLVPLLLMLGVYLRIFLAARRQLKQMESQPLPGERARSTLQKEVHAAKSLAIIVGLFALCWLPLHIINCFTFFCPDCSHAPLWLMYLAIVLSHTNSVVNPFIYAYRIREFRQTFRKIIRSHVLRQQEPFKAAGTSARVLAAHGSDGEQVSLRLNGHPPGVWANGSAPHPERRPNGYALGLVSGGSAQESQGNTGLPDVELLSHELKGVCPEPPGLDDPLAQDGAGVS

Activity [1] | Activity [2] | SMILES | also measured
Active |  | CC(=O)N[C@@H](CCCCNC(=O)[C@@H](CCCCN)NC(=O)[C@@H]1CCCN1C(=O)[C@H](Cc1ccc([N+](=O)[O-])cc1)NC(=O)[C@@H](NC(=O)[C@@H]1C=C2c3cccc4[nH]cc(c34)C[C@H]2N(C)C1)C(C)C)C(N)=O | 
Active |  | CC(=O)N[C@@H](CCC(=O)Nc1ccc(Sc2ccc(NC(=O)C3CCCN(C(=O)[C@H](Cc4ccc(F)cc4)NC(=O)[C@H](Cc4ccc([N+](=O)[O-])cc4)NC(=O)[C@@H]4C=C5c6cccc7[nH]cc(c67)C[C@H]5N(C)C4)C3)cc2)cc1)C(N)=O (stereo not given in full) | 
Active |  | CC(=O)N[C@@H](CCCCNC(=O)c1ccc(C(=O)c2ccc(C(=O)NCCNC(=O)C3CCCN(C(=O)[C@H](Cc4ccc(F)cc4)NC(=O)[C@H](Cc4ccc([N+](=O)[O-])cc4)NC(=O)[C@@H]4C=C5c6cccc7[nH]cc(c67)C[C@H]5N(C)C4)C3)cc2)cc1)C(N)=O (stereo not given in full) | 
Active | inactive | CC(=O)N[C@@H](CCCCNC(=O)[C@H](N)CCCCNC(=O)[C@@H]1CCCN1C(=O)[C@H](Cc1ccc([N+](=O)[O-])cc1)NC(=O)[C@@H](NC(=O)[C@@H]1C=C2c3cccc4[nH]cc(c34)C[C@H]2N(C)C1)C(C)C)C(N)=O | 
Active | Active | CC(=O)N[C@@H](CCC(=O)NCCCCCCNC(=O)[C@@H]1CCCN1C(=O)[C@H](Cc1ccc([N+](=O)[O-])cc1)NC(=O)[C@@H](NC(=O)[C@@H]1C=C2c3cccc4[nH]cc(c34)C[C@H]2N(C)C1)C(C)C)C(N)=O | 
Active |  | CC(=O)N[C@@H](CCC(=O)Nc1ccc(-c2ccc(NC(=O)[C@@H]3CCCN3C(=O)[C@H](Cc3ccc([N+](=O)[O-])cc3)NC(=O)[C@@H](NC(=O)[C@@H]3C=C4c5cccc6[nH]cc(c56)C[C@H]4N(C)C3)C(C)C)cc2)cc1)C(N)=O | 
 |  | CC(=O)N[C@@H](CCCCNC(=O)[C@@H]1CCCN1C(=O)[C@H](Cc1ccc([N+](=O)[O-])cc1)NC(=O)[C@@H](NC(=O)[C@@H]1C=C2c3cccc4[nH]cc(c34)C[C@H]2N(C)C1)C(C)C)C(=O)NCCCC[C@H](NC(=O)CCCC[C@H]1SC[C@H]2NC(=O)N[C@H]21)C(N)=O | pKd [3]: 5.68; pKd [4]: < 4.30; pKd [5]: 5.70; pKd [6]: 4.64
 | Active | CC(=O)N[C@@H](CCCCNC(=O)[C@@H](CCCCNC(=O)[C@@H]1CCCN1C(=O)[C@H](Cc1ccc([N+](=O)[O-])cc1)NC(=O)[C@@H](NC(=O)[C@@H]1C=C2c3cccc4[nH]cc(c34)C[C@H]2N(C)C1)C(C)C)NC(C)=O)C(N)=O | Activity [7]: Active; Activity [8]: Active
Active | Active | CC(=O)N[C@@H](CCC(=O)NCCNC(=O)[C@@H]1CCCN1C(=O)[C@H](Cc1ccc([N+](=O)[O-])cc1)NC(=O)[C@@H](NC(=O)[C@@H]1C=C2c3cccc4[nH]cc(c34)C[C@H]2N(C)C1)C(C)C)C(N)=O | 
 |  | CC(=O)N[C@@H](CCCCNC(=O)CCCCCNC(=O)C1CCCN(C(=O)[C@H](Cc2ccc(F)cc2)NC(=O)[C@H](Cc2ccc([N+](=O)[O-])cc2)NC(=O)[C@@H]2C=C3c4cccc5[nH]cc(c45)C[C@H]3N(C)C2)C1)C(N)=O (stereo not given in full) | Activity [7]: Active; Activity [8]: Active
Active |  | CC(=O)N[C@@H](CCCCNC(=O)C1CCCN(C(=O)[C@H](Cc2ccc(F)cc2)NC(=O)[C@H](Cc2ccc([N+](=O)[O-])cc2)NC(=O)[C@@H]2C=C3c4cccc5[nH]cc(c45)C[C@H]3N(C)C2)C1)C(N)=O (stereo not given in full) | 
Active |  | CC(=O)N[C@@H](CCCCNC(=O)c1ccc(-c2ccc(C(=O)NCCNC(=O)C3CCCN(C(=O)[C@H](Cc4ccc(F)cc4)NC(=O)[C@H](Cc4ccc([N+](=O)[O-])cc4)NC(=O)[C@@H]4C=C5c6cccc7[nH]cc(c67)C[C@H]5N(C)C4)C3)cc2)cc1)C(N)=O (stereo not given in full) | 
 |  | CC(C)[C@H](NC(=O)[C@@H]1C=C2c3cccc4[nH]cc(c34)C[C@H]2N(C)C1)C(=O)N[C@@H](Cc1ccc([N+](=O)[O-])cc1)C(=O)N1CCC[C@H]1C(=O)NCCCCCC(=O)NCCCC[C@H](NC(=O)CCCC[C@H]1SC[C@H]2NC(=O)N[C@H]21)C(N)=O | pKd [3]: 6.97; pKd [4]: 5.49; pKd [5]: 6.59; pKd [6]: 5.15
Active |  | CC(=O)N[C@@H](CCCCNC(=O)[C@@H](CCCCNC(=O)C1CCCN(C(=O)[C@H](Cc2ccc(F)cc2)NC(=O)[C@H](Cc2ccc([N+](=O)[O-])cc2)NC(=O)[C@@H]2C=C3c4cccc5[nH]cc(c45)C[C@H]3N(C)C2)C1)NC(C)=O)C(N)=O (stereo not given in full) | Activity [7]: Active; Activity [8]: Active
Active |  | CC(=O)N[C@@H](CCC(=O)Nc1ccc(-c2ccc(NC(=O)C3CCCN(C(=O)[C@H](Cc4ccc(F)cc4)NC(=O)[C@H](Cc4ccc([N+](=O)[O-])cc4)NC(=O)[C@@H]4C=C5c6cccc7[nH]cc(c67)C[C@H]5N(C)C4)C3)cc2)cc1)C(N)=O (stereo not given in full) | 
Active |  | CC(=O)N[C@@H](CCCCNC(=O)CCC(=O)NCCNC(=O)[C@@H]1CCCN1C(=O)[C@H](Cc1ccc([N+](=O)[O-])cc1)NC(=O)[C@@H](NC(=O)[C@@H]1C=C2c3cccc4[nH]cc(c34)C[C@H]2N(C)C1)C(C)C)C(N)=O | 
Active |  | CC(=O)N[C@@H](CCCCNC(=O)CCCC(=O)NCCNC(=O)C1CCCN(C(=O)[C@H](Cc2ccc(F)cc2)NC(=O)[C@H](Cc2ccc([N+](=O)[O-])cc2)NC(=O)[C@@H]2C=C3c4cccc5[nH]cc(c45)C[C@H]3N(C)C2)C1)C(N)=O (stereo not given in full) | 
 | Active | CC(=O)N[C@@H](CCCCNC(=O)CCCCCNC(=O)[C@@H]1CCCN1C(=O)[C@H](Cc1ccc([N+](=O)[O-])cc1)NC(=O)[C@@H](NC(=O)[C@@H]1C=C2c3cccc4[nH]cc(c34)C[C@H]2N(C)C1)C(C)C)C(N)=O | Activity [7]: Active

SMILES | Activity [1] | Activity [2] | also measured
CC(=O)N[C@@H](CCCCNC(=O)[C@@H]1CCCN1C(=O)[C@H](Cc1ccc([N+](=O)[O-])cc1)NC(=O)[C@@H](NC(=O)[C@@H]1C=C2c3cccc4[nH]cc(c34)C[C@H]2N(C)C1)C(C)C)C(N)=O | Active | Active | 
